In ChEMBL document CHEMBL1240339, “Raft nanodomains contribute to Akt/PKB plasma membrane recruitment and activation” (Nat Chem Biol, 2008):
Values joined by “and” are separate entries in the source; they are usually repeats but may differ in a detail not shown here. Equal values may be shown once. Active and inactive are the calls of the source. The calls are words filed in the database; no cut-off is given here.

Assays:
Type in all cases: cell-based
Jurkat [1] = experiment: Inhibition of serine palmitoyltransferase in human Jurkat JA16 cells assessed as sphingomyelin level at 25 uM after 14 to 18 hrs by fluorescence correlation spectroscopy relative to control; set-up: scale not given: the % may be the effect or the level left
COS-7 [2] = experiment: Inhibition of serine palmitoyltransferase in african green monkey COS7 cells assessed as sphingomyelin level at 10 uM after 14 to 18 hrs by fluorescence correlation spectroscopy relative to control; set-up: scale not given: the % may be the effect or the level left; conditions: Chlorocebus aethiops
[3] = target: RAC-alpha serine/threonine-protein kinase (Mus musculus) (UniProt P31750); experiment: Inhibition of CD-28 triggered Akt phosphorylation in mouse DWT6.11 cells assessed as enzyme phosphorylation at Thr308 by immunoblotting relative to control; conditions: concentration not given here
RAC-alpha serine/threonine-protein kinase (Mus musculus), sequence (P31750 whole entry): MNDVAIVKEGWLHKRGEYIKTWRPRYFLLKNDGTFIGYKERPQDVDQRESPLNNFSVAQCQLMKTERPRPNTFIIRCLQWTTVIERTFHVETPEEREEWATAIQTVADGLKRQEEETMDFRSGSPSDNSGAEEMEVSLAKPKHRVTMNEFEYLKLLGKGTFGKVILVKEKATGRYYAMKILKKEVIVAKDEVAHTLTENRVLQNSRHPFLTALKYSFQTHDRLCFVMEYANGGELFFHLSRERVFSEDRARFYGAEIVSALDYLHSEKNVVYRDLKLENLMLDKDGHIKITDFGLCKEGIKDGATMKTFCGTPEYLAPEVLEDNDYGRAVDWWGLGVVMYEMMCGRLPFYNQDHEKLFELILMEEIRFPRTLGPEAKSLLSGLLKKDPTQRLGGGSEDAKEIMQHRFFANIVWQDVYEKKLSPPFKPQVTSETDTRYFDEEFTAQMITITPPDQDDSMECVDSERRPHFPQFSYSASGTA
How it was run: (§1)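 DWT6.11 mouse T cells were given 25 µM myriocin for 48 h in complete medium, then serum-starved 14–18 h with 25 µM myriocin, then stimulated with CD28 monoclonal antibody. Akt Thr308 and Ser473 phosphorylation induction was quantified by immunoblotting as % of untreated cells, mean ± s.d., n = 3.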

[4] = target: RAC-alpha serine/threonine-protein kinase (Mus musculus) (UniProt P31750); experiment: Inhibition of CD-28 triggered Akt phosphorylation in mouse DWT6.11 cells assessed as enzyme phosphorylation at Ser473 by immunoblotting relative to control; conditions: concentration not given here; how it was run: as §1
Mus musculus [5] = species: Mus musculus; experiment: Inhibition of CD-28 triggered Ras/MAPK in mouse DWT6.11 cells by immunoblotting analysis
How it was run: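 DWT6.11 cells were pretreated with myriocin (25 µM, 48 h in complete medium, then serum-starved 14–18 h). They were stimulated or not with CD28 monoclonal antibody. The Ras/MAPK pathway was read as ERK phosphorylation by immunoblotting.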

Mus musculus [6] = species: Mus musculus; experiment: Inhibition of serine palmitoyltransferase in mouse DWT6.11 cells assessed as sphingomyelin level at 25 uM after 14 to 18 hrs by fluorescence correlation spectroscopy relative to control; set-up: scale not given: the % may be the effect or the level left
Mus musculus [7] = species: Mus musculus; experiment: Inhibition of serine palmitoyltransferase in mouse DWT6.11 cells assessed as cholesterol level at 25 uM after 14 to 18 hrs by fluorescence correlation spectroscopy relative to control; set-up: scale not given: the % may be the effect or the level left
[8] = target: T1, Squalene synthase (Homo sapiens) (UniProt P37268); experiment: Inhibition of squalene synthase in human Jurkat JA16 cells assessed as cholesterol level at 25 uM after 14 to 18 hrs by fluorescence correlation spectroscopy relative to control; set-up: scale not given: the % may be the effect or the level left
T1 sequence (whole entry): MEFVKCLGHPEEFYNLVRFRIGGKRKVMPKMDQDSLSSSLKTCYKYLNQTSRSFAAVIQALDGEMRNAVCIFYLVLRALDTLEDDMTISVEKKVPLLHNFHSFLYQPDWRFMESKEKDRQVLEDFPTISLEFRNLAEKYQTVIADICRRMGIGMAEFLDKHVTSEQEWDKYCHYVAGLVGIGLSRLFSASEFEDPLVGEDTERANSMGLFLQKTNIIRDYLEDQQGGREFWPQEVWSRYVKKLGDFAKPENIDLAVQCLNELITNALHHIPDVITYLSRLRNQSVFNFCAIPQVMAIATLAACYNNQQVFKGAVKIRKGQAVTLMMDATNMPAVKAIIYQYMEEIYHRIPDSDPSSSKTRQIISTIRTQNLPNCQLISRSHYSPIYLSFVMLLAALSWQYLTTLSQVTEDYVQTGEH

COS-7 [9] = experiment: Inhibition of serine palmitoyltransferase in african green monkey COS7 cells assessed as cholesterol level at 10 uM after 14 to 18 hrs by fluorescence correlation spectroscopy relative to control; set-up: scale not given: the % may be the effect or the level left; conditions: Chlorocebus aethiops
Jurkat [10] = experiment: Inhibition of serine palmitoyltransferase in human Jurkat JA16 cells assessed as lateral diffusion of the outer membrane leaflet-linked FL-PE nanodomain at 25 uM after 14 to 18 hrs by fluorescence correlation spectroscopy
[11] = target: T2, Squalene synthase (Mus musculus) (UniProt P53798); experiment: Inhibition of squalene synthase in mouse DWT6.11 cells assessed as cholesterol level at 5 uM after 14 to 18 hrs by fluorescence correlation spectroscopy relative to control; set-up: scale not given: the % may be the effect or the level left
T2 sequence (whole entry): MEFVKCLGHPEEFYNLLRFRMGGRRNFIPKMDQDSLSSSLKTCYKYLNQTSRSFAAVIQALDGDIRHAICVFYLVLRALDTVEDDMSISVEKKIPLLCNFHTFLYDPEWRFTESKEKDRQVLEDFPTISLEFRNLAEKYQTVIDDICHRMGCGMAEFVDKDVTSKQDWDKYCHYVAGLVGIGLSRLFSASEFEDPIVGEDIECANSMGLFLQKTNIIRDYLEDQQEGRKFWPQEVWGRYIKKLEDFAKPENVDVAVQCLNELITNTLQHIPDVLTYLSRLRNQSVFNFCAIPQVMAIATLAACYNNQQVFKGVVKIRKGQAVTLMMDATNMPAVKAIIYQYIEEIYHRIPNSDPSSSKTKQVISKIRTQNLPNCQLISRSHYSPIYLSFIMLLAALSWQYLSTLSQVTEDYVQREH

[12] = target: T1, Squalene synthase (Homo sapiens); experiment: Inhibition of squalene synthase in human Jurkat JA16 cells assessed as cholesterol level at 5 uM after 14 to 18 hrs by fluorescence correlation spectroscopy relative to control; set-up: scale not given: the % may be the effect or the level left
COS-7 [13] = experiment: Inhibition of squalene synthase in african green monkey COS7 cells assessed as cholesterol level at 5 uM after 14 to 18 hrs by fluorescence correlation spectroscopy relative to control; set-up: scale not given: the % may be the effect or the level left; conditions: Chlorocebus aethiops
[14] = target: T2, Squalene synthase (Mus musculus); experiment: Inhibition of squalene synthase in mouse DWT6.11 cells assessed as sphingomyelin level at 5 uM after 14 to 18 hrs by fluorescence correlation spectroscopy relative to control; set-up: scale not given: the % may be the effect or the level left
Jurkat [15] = experiment: Inhibition of serine palmitoyltransferase in human Jurkat JA16 cells assessed as sphingomyelin level at 5 uM after 14 to 18 hrs by fluorescence correlation spectroscopy relative to control; set-up: scale not given: the % may be the effect or the level left
COS-7 [16] = experiment: Inhibition of squalene synthase in african green monkey COS7 cells assessed as of cholesterol level at 5 uM after 14 to 18 hrs by fluorescence correlation spectroscopy relative to control; set-up: scale not given: the % may be the effect or the level left; conditions: Chlorocebus aethiops

Row | Compound | Activity (Jurkat [1]) [%] | Activity (COS-7 [2]) [%] | inhibition [3] [%] | inhibition [4] [%] | inhibition (Mus musculus [5]) | Activity (Mus musculus [6]) [%] | Activity (Mus musculus [7]) [%] | Activity [8] [%] | Activity (COS-7 [9]) [%] | Activity (Jurkat [10]) | Activity [11] [%] | Activity [12] [%] | Activity (COS-7 [13]) [%] | Activity [14] [%] | Activity (Jurkat [15]) [%] | Activity (COS-7 [16]) [%]
1 | CCCCCCC(=O)CCCCCC/C=C/C[C@@H](O)[C@H](O)[C@@](N)(CO)C(=O)O | 28 | 30 | 50.8 | 51.2 | inactive | 24 | 98 | 97 | 92 | 0.9 ms and 0.8 um2/s |  |  |  |  |  | 
2 | C=C(CC[C@]12O[C@H](C(=O)O)[C@@](O)(C(=O)O)[C@](C(=O)O)(O1)[C@H](OC(=O)/C=C/[C@@H](C)C[C@@H](C)CC)[C@H]2O)[C@@H](OC(C)=O)[C@H](C)Cc1ccccc1 |  |  |  |  | inactive |  |  |  |  |  | 64 | 81 | 73 | 103 | 97 | 90
